# Data as given in ChEMBL document CHEMBL2321648, “Structure-based discovery of pyrazolobenzothiazine derivatives as inhibitors of hepatitis C virus replication” (J Med Chem, 2013).
# How the values were obtained:
# [1] = Cytotoxicity against human HuH5.2 cells by MTS assay; assay type: cell-based, Huh-5-2
# Hepatitis C virus [2] = test: Antiviral activity against Hepatitis C virus subtype 1b infected in human HuH5.2 cells assessed as inhibition of virus-induced cytopathic effect; assay type: functional, organism-based, Hepacivirus hominis; details: genotype 1b, Huh-5-2
# Summary of the method: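 Eight-step 1:2 dilution series, 72 h at 37 °C. Cells lysed and luciferase luminescence read, expressed as % of untreated controls. EC50 taken from the dose-response curve, means ± SD of at least three independent experiments.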
# Hepatitis C virus [3] = test: Inhibition of N-terminal His-tagged recombinant Hepatitis C virus subtype 1b NS5B Cdelta21 RNA dependent RNA polymerase expressed in Escherichia coli at 50 uM by liquid scintillation counting analysis
# Summary of the method: (§1)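 N-His-tagged NS5BCΔ21 (NIH1b), purified from E. coli DH5α on Ni-NTA, 100 ng per reaction. Reaction stopped with cold TCA/pyrophosphate, products filter-precipitated and scintillation-counted. Compound tested at 50 µM, activity relative to DMSO control.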
# [4] = Selectivity index, ratio of CC50 for human HuH5.2 cells to EC50 for Hepatitis C virus subtype 1b; assay type: toxicity; details: read-out: Ratio CC50/EC50
# Summary of the method: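 Ratio of CC50 (MTS, 72 h) to EC50 (luciferase replicon read-out), both measured in parallel in Huh 5-2 replicon cells.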
# Hepatitis C virus [5] = test: Binding affinity to Hepatitis C virus (isolate Con1) NS5B […] by surface plasmon resonance analysis; set-up: species or system Hepacivirus hominis
# Hepatitis C virus [6] = test: Inhibition of N-terminal His-tagged recombinant Hepatitis C virus subtype 1b NS5B Cdelta21 RNA dependent RNA polymerase expressed in Escherichia coli by liquid scintillation counting analysis
# Summary of the method: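 Dose-response with 8–12 concentrations, in duplicate in two independent experiments. IC50 obtained by nonlinear regression, means ± SD.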
# Hepatitis C virus [7] = test: Inhibition of N-terminal His-tagged recombinant Hepatitis C virus subtype 1b N-terminal His-tagged expressed in Escherichia coli at 50 uM by liquid scintillation counting analysis relative to control; summary of the method: as §1
# Hepatitis C virus [8] = test: Inhibition of N-terminal His-tagged recombinant Hepatitis C virus subtype 1b N-terminal His-tagged expressed in Escherichia coli at non-toxic concentration by liquid scintillation counting analysis relative to control
# Summary of the method: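 Recombinant NS5B genotype 1b (NIH1b) was His-tagged, C-terminally truncated by 21 residues, expressed in E. coli DH5α and purified on Ni-NTA. Products were TCA-precipitated on filters and counted by scintillation relative to the DMSO control. Compounds were screened at 50 µM.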
# Hepatitis C virus [9] = test: Antiviral activity against Hepatitis C virus subtype 1b infected in human Huh-9-13 cells assessed as inhibition of virus-induced cytopathic effect; assay type: functional, organism-based, Hepacivirus hominis; details: genotype 1b
SMILES,EC50 (Hepatitis C virus [2]) [µM],inhibition at 50 µM (Hepatitis C virus [3]) [%],inhibition at 50 µM (Hepatitis C virus [7]) [%],other results
CS(=O)(=O)Nc1ccc(NC(=O)c2nn(-c3ccccc3)c3c2NS(=O)(=O)c2ccccc2-3)cc1,14,,,CC50 [1]: > 239 µM
CS(=O)(=O)Nc1ccc(NC(=O)c2nn(-c3cccc([N+](=O)[O-])c3)c3c2NS(=O)(=O)c2ccccc2-3)cc1,> 220,33.7,,selectivity ratio [4]: ≥ 1; CC50 [1]: > 220 µM; EC90 (Hepatitis C virus [2]): > 220 µM; Kd (Hepatitis C virus [5]): 14 µM
CS(=O)(=O)Nc1ccc(NC(=O)c2nn(-c3ccccc3[N+](=O)[O-])c3c2NS(=O)(=O)c2ccccc2-3)cc1,17.8,,,CC50 [1]: > 220 µM
CS(=O)(=O)Nc1ccc(NC(=O)c2nn(-c3ccc([N+](=O)[O-])cc3)c3c2NS(=O)(=O)c2ccccc2-3)cc1,7.9,,,IC50 (Hepatitis C virus [6]): 7.7 µM
CN1c2c(C(=O)Nc3ccc(NS(C)(=O)=O)cc3)nn(-c3cccc(N)c3)c2-c2ccccc2S1(=O)=O,9.2,45.8,45.8,
CN1c2c(C(=O)Nc3ccc(NS(C)(=O)=O)cc3)nn(-c3ccccc3N)c2-c2ccccc2S1(=O)=O,26,,,
CN1c2c(C(=O)Nc3ccc(NS(C)(=O)=O)cc3)nn(-c3ccc(N)cc3)c2-c2ccccc2S1(=O)=O,12,,,
CN1c2c(C(=O)Nc3ccc(N)cc3)nn(-c3cccc(F)c3)c2-c2ccccc2S1(=O)=O,19,31.5,31.5,
CN1c2c(C(=O)Oc3ccc(NS(C)(=O)=O)cc3)nn(-c3cccc(F)c3)c2-c2ccccc2S1(=O)=O,88,21.4,21,
COC(=O)c1nn(-c2cccc(F)c2)c2c1N(C)S(=O)(=O)c1ccccc1-2,172,10.6,11,inhibition (INH) (Hepatitis C virus [8]): 40%
CN1c2c(C(=O)Nc3ccc(NS(C)(=O)=O)cc3)nn(-c3cccc(F)c3)c2-c2ccccc2S1(=O)=O,7.5,,,EC50 (Hepatitis C virus [9]): 3.6 µM
CN1c2c(C(=O)Nc3ccc(NS(C)(=O)=O)cc3)nn(-c3ccccc3F)c2-c2ccccc2S1(=O)=O,6.4,,,
CN1c2c(C(=O)Nc3ccc(NS(C)(=O)=O)cc3)nn(-c3ccc(F)cc3)c2-c2ccccc2S1(=O)=O,23,,,
